Calls of active or inactive are those of the source.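 The calls were made as follows, unless noted: active = inhibition at or above 50% relative to wild type and mutant plate controls; inactive = inhibition below 50%.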
Legend:
[1] = inhibitors of TNFa-induced NFkB p65 translocation, primary screen, imaging, HUVEC, MLSMR starter and 10KST1 sets (AID 438;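 active = inhibition above 20% together with a positive visual image hit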;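 also: compound added about 3h40 before a 20 min TNFalpha stimulation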;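 as to inhibition: signal is the nuclear over cytoplasmic p65 intensity ratio per well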); settings: HUVEC TNFa-induced p65 nuclear translocation; cell count: measured here: nuclei count (cytotoxicity indicator), at 2.08 µM; inhibition: at 2 µM, stronger effect = higher value, 0% TNFa-plus-vehicle, 100% no-TNFa wells
[2] = inhibitors of E-selectin induction by TNFa, primary screen, imaging, HUVEC, immunofluorescence, MLSMR starter and 10KST1 sets (AID 487;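 active = visually confirmed hit in the image check and inhibition above 20%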;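 as to inhibition: signal is fraction of cell area covered by stained E-selectin grains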;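 as to nuclei count: 100% = median nuclei count of all wells on the same plate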); settings: HUVEC TNFalpha-induced E-selectin immunofluorescence imaging, at 2 µM; inhibition: stronger effect = higher value; nuclei count: measured here: cell number, toxicity
[3] = DUSP6 inhibitors restoring Erk phosphorylation by chemical complementation, primary imaging in DUSP6-transfected HeLa (AID 609;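 active = compounds giving at least 50% inhibition in the cell-based MKP-3 phosphatase rescue imaging test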;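 as to inhibition: phospho-Erk level distribution per well compared with pooled transfected vehicle control wells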); settings: HeLa MKP-3 transfected, phospho-Erk imaging KS statistic, at 10 µM, cells stimulated with TPA for 15 min
[4] = target: Dual specificity protein phosphatase 6 (Homo sapiens) (UniProt Q16828); experiment: as above; settings: HeLa MKP-3 transfected, phospho-Erk imaging KS statistic; at 10 µM; stronger effect = higher value; cells stimulated with TPA for 15 min
Chain of Dual specificity protein phosphatase 6 (Homo sapiens) (Q16828 whole entry, looked up): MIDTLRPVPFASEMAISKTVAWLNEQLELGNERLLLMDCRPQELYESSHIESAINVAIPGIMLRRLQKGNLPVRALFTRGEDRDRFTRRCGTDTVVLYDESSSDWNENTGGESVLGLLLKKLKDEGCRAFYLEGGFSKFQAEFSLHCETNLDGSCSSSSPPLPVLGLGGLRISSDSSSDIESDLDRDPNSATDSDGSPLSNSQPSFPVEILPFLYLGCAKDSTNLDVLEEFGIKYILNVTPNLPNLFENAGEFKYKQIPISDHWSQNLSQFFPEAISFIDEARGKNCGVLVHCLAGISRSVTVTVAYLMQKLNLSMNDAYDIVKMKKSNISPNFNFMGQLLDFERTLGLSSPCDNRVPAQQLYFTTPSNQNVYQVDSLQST

[5] = target: Voltage-gated potassium channel subunit beta-2 (Rattus norvegicus) (UniProt P62483); experiment: KvBeta enzyme negative modulators, primary screen, biochemical, NADPH fluorescence (AID 622;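 active = fluorescence slope higher than the sample average by over 3 SD, cut at about -0.22 in these data, passing the limit was not always enough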;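 also: slope of raw intensity against log time taken from 70 to 1610 s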); settings: recombinant KvBeta, 4-cyanobenzaldehyde reduction, at 10 µM, stronger effect = higher value
Chain of Voltage-gated potassium channel subunit beta-2 (Rattus norvegicus) (P62483 whole entry, looked up): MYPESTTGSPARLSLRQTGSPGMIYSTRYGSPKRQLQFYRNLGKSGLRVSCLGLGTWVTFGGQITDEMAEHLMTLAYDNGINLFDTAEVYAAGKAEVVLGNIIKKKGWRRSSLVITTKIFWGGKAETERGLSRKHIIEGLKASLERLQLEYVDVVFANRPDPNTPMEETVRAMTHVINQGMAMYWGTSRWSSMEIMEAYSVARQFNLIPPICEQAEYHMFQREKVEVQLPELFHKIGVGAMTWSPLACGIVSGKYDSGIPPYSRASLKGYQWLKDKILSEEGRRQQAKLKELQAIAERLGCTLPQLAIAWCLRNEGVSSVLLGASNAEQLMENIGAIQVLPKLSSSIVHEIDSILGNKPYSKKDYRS

[6] = target: Voltage-gated potassium channel subunit beta-2 (Rattus norvegicus) (UniProt P62483); experiment: KvBeta positive modulators, primary screen, biochemical, NADPH fluorescence (AID 623;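 active = NADPH fluorescence slope more negative than the mean of all samples by about 3 SD, 99.7% confidence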;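 also: fluorescence intensity change per second fitted from 20 to 320 s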); settings: Recombinant KvBeta, NADPH fluorescence decrease slope, 10 min; at 10 µM; stronger effect = lower value
[7] = target: Alpha-2C adrenergic receptor (Homo sapiens) (UniProt P18825); experiment: modulators of alpha2C/GIRK thallium flux, primary screen, cell-based, HEK293 alpha2C/GIRK1/2 (AID 624;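 active = fluorescence slope after compound addition differing from the mean of all screened samples at 99.7% confidence, in either direction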;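 also: slope of fluorescence ratio to pre-addition baseline per second over 15 to 24 s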); settings: thallium flux BTC fluorescence, at 10 µM, actives lie on both sides
Chain of Alpha-2C adrenergic receptor (Homo sapiens) (P18825 whole entry, looked up): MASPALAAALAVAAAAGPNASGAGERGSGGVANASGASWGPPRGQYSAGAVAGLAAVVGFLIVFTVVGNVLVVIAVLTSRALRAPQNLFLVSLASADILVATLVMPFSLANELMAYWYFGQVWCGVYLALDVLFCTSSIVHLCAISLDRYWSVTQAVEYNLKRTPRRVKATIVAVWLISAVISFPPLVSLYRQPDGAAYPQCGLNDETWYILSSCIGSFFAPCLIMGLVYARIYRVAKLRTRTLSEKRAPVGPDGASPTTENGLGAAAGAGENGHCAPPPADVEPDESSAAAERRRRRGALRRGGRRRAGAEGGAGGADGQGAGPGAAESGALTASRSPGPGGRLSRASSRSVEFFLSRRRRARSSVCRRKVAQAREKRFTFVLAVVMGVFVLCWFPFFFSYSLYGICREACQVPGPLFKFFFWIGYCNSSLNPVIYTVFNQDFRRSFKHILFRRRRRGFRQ

[8] = inhibitors of larval lipid processing in zebrafish, primary screen, whole organism, PED6 fluorescence, gall bladder and intestine (AID 686;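 active = a full or partial loss of lipid-probe fluorescence in the fish gall bladder, intestine or both, judged by eye; inactive = no fluorescence loss, or compound toxic to the fish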;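 also: larvae 5 to 7 days old with five fish per well; signal comes from phospholipase A2 cleavage of quenched PED6 carried via bile; overnight exposure to compound and PED6 before scoring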); settings: Zebrafish larvae PED6 lipid processing, fluorescence scoring; screened at 20 µM (by protocol)
Outline: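 Test system – live zebrafish larvae aged 5-7 days, whole organism · Buffer or medium – E3 fish medium · Reagent – quenched phospholipase substrate PED6, 100 nM final, ingested by larvae · Doses – 20 µM single dose · Incubation – overnight compound and PED6 incubation · Technique – visual fluorescence microscopy scoring of gall bladder, gut · Read-out basis – visual per-well fluorescence inhibition score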

[9] = inhibitors of Chlamydomonas gravitaxis, primary screen, whole organism, Chlamydomonas reinhardtii, WT vs cilia-less mutant, absorbance, 96-well (AID 463189); settings: OD600 absorbance, 2 days, at 10 µM, stronger effect = higher value;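 also: 0% = wild type cc124 cells in DMSO and 100% = ciliumless bld1 mutant cells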
[10] = measured here: cell density z-score
[11] = measured here: nuclear c-Myc green intensity z-score
[12] = measured here: nuclear pErk red intensity z-score, stronger effect = higher value

SMILES	cell count [1]	inhibition [1]	inhibition [2]	nuclei count [2] [%]	z-score [3, 10]	z-score [3, 11]	z-score [3, 12]	inhibition [4]	fluorescence slope [5]	NADPH fluorescence slope [6]	slope [7]	outcome [8]	inhibition [9]
CCOc1cccc(-c2nnc3sc(-c4ccc(C)cc4)nn23)c1	588	-12% (inactive)	-113% (inactive)	166	0.29	-1.67	0.863	-9.66% (inactive)	-0.458 (inactive)	-0.000137 (inactive)	0.00552 (inactive)	inactive	-1.49% (inactive)
CCCCNC(=O)N(C)c1nncnc1C(=O)NC	491	-10.8% (inactive)	-190% (inactive)	191	0.256	-0.788	0.32	-7.28% (inactive)	-0.37 (inactive)	-2.2e-05 (inactive)	0.00552 (inactive)	inactive	-1.96% (inactive)
COC(=O)C(NC(C)=O)(Nc1ccccc1)C(=O)OC	566	-19.3% (inactive)	-259% (inactive)	191	1.28	-1.78	-0.855	18.2% (inactive)	-0.532 (inactive)	-6.4e-05 (inactive)	0.00504 (inactive)	inactive	2.12% (inactive)
N#Cc1nc(-c2ccc(Cl)cc2)oc1N1CCCCC1	424	-5.8% (inactive)	-41.2% (inactive)	138	-0.0904	-0.228	0.966	9.61% (inactive)	-0.394 (inactive)	-1.7e-05 (inactive)	0.00666 (inactive)	inactive	20% (inactive)
O=C(NC1CCCCC1)N1CCSC1=Nc1ccccc1	490	-27.8% (inactive)	-420% (inactive)	202	0.92	-1.53	0.173	24.4% (inactive)	-0.495 (inactive)	-9.6e-05 (inactive)	0.00417 (inactive)	inactive	11.3% (inactive)
COc1ccccc1C1/C(=C(/O)c2cnn(-c3ccccc3)c2C)C(=O)C(=O)N1CCN(C)C (stereo not drawn)	498	-0.5% (inactive)	-189% (inactive)	132	0.414	-0.415	-0.719	10.5% (inactive)	-0.558 (inactive)	-7e-05 (inactive)	0.00448 (inactive)	inactive; toxic	-1.15% (inactive)
Cc1ccc(C(=O)CSC2=C(C#N)C(c3ccco3)C3=C(CCCC3=O)N2)cc1 (stereo not drawn)	333	-7.4% (inactive)	-98.2% (inactive)	165	1.35	-1.13	0.366	1.42% (inactive)	-0.449 (inactive)	-0.000148 (inactive)	0.00654 (inactive)	inactive	8.93% (inactive)
c1coc(-c2nnc3sc(C4CCCCC4)nn23)c1	653	-0.1% (inactive)	-85.2% (inactive)	170	-0.617	-0.759	-0.627	1.12% (inactive)	-0.451 (inactive)	-0.000143 (inactive)	0.00424 (inactive)	inactive	77.6% (active)
CN1CCN(CCC(=O)N2c3ccccc3Sc3ccc(Cl)cc32)CC1	450	-3.2% (inactive)	-122% (inactive)	176	0.831	0.747	-0.386	0.671% (inactive)	-0.432 (inactive)	-5.3e-05 (inactive)	0.00551 (inactive)	inactive	15.9% (inactive)
COc1ccc(C(=O)CSC2=C(C#N)C3(CCCCC3)C(C#N)=C(N)N2)cc1	705	-13.2% (inactive)	-25.4% (inactive)	192	-0.688	1.18	0.232	2.71% (inactive)	-0.393 (inactive)	-3.2e-05 (inactive)	0.00422 (inactive)	inactive	-3.04% (inactive)
Cc1cc(=O)oc(C)c1C(=O)N1CCN(Cc2ccc3c(c2)OCO3)CC1	387	-8.4% (inactive)	-58.3% (inactive)	158	-0.184	-0.833	-0.4	9.42% (inactive)	-0.451 (inactive)	-0.000128 (inactive)	0.00491 (inactive)	inactive	21.2% (inactive)
CCOC(=O)c1[nH]c2ccc(OC)cc2c1NC(=O)CN1CCN(c2ccccn2)CC1	551	-8.8% (inactive)	-2.8% (inactive)	157	-0.126	0.554	1.04	-14% (inactive)	-0.16 (inactive)	2.2e-06 (inactive)	0.00466 (inactive)	inactive	-9.68% (inactive)
O=C1C(=O)N(CCN2CCOCC2)C(c2ccccn2)/C1=C(/O)c1ccc(F)cc1 (stereo not drawn)	368	-5.8% (inactive)	-3.3% (inactive)	124	-0.169	0.443	-0.876	3.66% (inactive)	-0.392 (inactive)	-5.6e-05 (inactive)	0.00569 (inactive)	inactive	38.7% (inactive)
CCCOc1ccc(/C(O)=C2/C(=O)C(=O)N(CCCn3ccnc3)C2c2cccs2)cc1 (stereo not drawn)	537	-14.3% (inactive)	-124% (inactive)	150	-0.681	-0.103	0.12	-18.6% (inactive)	-0.495 (inactive)	-3.4e-05 (inactive)	0.00501 (inactive)	inactive	0.323% (inactive)
CCOP(=O)(c1ccccc1)c1nc(-c2ccccc2C)oc1N1CCCCC1 (stereo not drawn)	603	-2.4% (inactive)	-34% (inactive)	167	-0.907	0.675	1.07	13.2% (inactive)	-0.49 (inactive)	-0.000125 (inactive)	0.00422 (inactive)	inactive	56.6% (active)
CN(C)CCNc1nc(-c2ccco2)c2c(c1C#N)CC(C)(C)OC2	621	-14.2% (inactive)	-15.8% (inactive)	164	-0.37	-0.517	0.864	1.48% (inactive)	-0.34 (inactive)	-5.5e-05 (inactive)	0.00509 (inactive)	inactive	17.6% (inactive)
CCc1ccc(NC(=O)CSC2=C(C#N)C(c3ccco3)C3=C(CCCC3=O)N2)cc1 (stereo not drawn)	461	-1.3% (inactive)	-13.8% (inactive)	117	-0.838	1.11	0.462	5.57% (inactive)	-0.501 (inactive)	-8.3e-05 (inactive)	0.00507 (inactive)	inactive	-1.64% (inactive)
Cc1c(OCc2ccccc2)c(=O)ccn1Cc1ccccc1	560	-7.9% (inactive)	-27.8% (inactive)	226	0.907	-0.745	-0.326	-2.91% (inactive)	-0.379 (inactive)	-2.4e-05 (inactive)	0.00471 (inactive)	inactive	-5.81% (inactive)
COC(=O)c1cc(OC)c(OC)cc1N	358	-11.5% (inactive)	9.3% (inactive)	135	0.282	0.254	0.0446	-12.3% (inactive)	-0.385 (inactive)	-0.000132 (inactive)	0.00592 (inactive)	inactive	-2.54% (inactive)
N#CC1=C(SCC(=O)c2ccc(Br)cc2)NC2=C(C(=O)CCC2)C1c1ccco1 (stereo not drawn)	383	-10.4% (inactive)	-96.6% (inactive)	179	0.687	-1.61	1.14	-8.59% (inactive)	-0.399 (inactive)	-0.000128 (inactive)	0.00589 (inactive)	inactive	3.41% (inactive)
CCOC(=O)c1oc2cc(O)cc(C)c2c(=O)c1-c1cscn1	583	-5.6% (inactive)	-117% (inactive)	133	0.544	-0.073	-1.73	19.8% (inactive)	-0.569 (inactive)	-4.5e-05 (inactive)	0.0036 (inactive)	inactive	-5.6% (inactive)
